Laboratory results from the M2OR odorant receptor database.
Substitutions are numbered along the chain they refer to.

Experiments:
Details in all cases: stereoisomer not certain
OR5DG A156T = system: T1, OR5DG A156T
T1 sequence (whole entry): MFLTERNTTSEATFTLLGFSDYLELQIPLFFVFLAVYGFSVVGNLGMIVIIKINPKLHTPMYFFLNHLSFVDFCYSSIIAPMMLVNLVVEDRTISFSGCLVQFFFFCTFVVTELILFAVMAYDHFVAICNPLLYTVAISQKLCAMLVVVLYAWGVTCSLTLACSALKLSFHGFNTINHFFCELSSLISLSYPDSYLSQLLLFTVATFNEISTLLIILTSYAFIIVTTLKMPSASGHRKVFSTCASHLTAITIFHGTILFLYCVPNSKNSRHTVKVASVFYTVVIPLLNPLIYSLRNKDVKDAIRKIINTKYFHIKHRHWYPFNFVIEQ
Outline: (§1)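 Values were gathered from published papers (main text and supplementary material), with extra details requested from the original authors when needed, and checked for typos and inconsistencies. Each receptor–molecule pair is called responsive (active) if the original authors judged the measured signal statistically different from baseline, and non-responsive (inactive) otherwise. Assay methods varied by source, often transient mammalian cell-line luciferase assays. Recorded details include cell line, G-protein, co-transfected protein and tags.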

OR5DI = system: T2, OR5DI
T2 sequence (whole entry): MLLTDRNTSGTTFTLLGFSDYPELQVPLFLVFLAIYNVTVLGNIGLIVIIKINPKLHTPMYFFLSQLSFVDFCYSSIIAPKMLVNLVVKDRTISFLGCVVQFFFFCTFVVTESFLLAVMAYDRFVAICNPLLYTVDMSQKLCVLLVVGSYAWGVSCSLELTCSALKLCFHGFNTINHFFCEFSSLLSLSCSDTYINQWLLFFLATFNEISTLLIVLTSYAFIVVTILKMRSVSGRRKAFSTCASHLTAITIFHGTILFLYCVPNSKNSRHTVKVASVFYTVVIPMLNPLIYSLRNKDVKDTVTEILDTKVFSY
Outline: as §1

OR5F1 (Homo sapiens) = biological target: T3, OR5F1 (Homo sapiens) (UniProt O95221)
T3 sequence (whole entry): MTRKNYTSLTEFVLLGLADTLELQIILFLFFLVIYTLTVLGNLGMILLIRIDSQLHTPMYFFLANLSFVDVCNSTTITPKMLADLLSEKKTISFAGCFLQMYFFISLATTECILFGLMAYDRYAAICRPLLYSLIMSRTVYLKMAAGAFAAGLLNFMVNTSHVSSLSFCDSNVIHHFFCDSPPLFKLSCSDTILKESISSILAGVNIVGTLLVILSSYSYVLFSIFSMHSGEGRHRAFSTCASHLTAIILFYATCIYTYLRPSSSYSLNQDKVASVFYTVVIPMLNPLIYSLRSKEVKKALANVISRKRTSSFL
Outline: as §1

OR5F1 = system: T4, OR5F1
T4 sequence (whole entry): T3 sequence (whole entry) with S294N
Outline: as §1

OR5H1 (Homo sapiens) = biological target: T5, OR5H1 (Homo sapiens) (UniProt A6NKK0)
T5 sequence (whole entry): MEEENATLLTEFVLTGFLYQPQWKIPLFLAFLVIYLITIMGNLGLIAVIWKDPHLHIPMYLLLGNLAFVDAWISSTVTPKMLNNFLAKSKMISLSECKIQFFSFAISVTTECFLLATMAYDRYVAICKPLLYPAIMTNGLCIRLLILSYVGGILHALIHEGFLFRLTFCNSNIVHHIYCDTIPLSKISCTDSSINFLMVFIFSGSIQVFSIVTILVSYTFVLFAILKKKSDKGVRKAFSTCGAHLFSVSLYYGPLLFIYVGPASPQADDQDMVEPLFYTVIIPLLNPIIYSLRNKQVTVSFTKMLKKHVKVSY
Outline: as §1

OR5H1 F17L A30T H56Q = system: T6, OR5H1 F17L A30T H56Q
T6 sequence (whole entry): T5 sequence (whole entry) with F17L, A30T, H56Q
Outline: as §1

OR5H1 T181N = system: T7, OR5H1 T181N
T7 sequence (whole entry): T5 sequence (whole entry) with T181N
Outline: as §1

OR5H14 (Homo sapiens) = biological target: T8, OR5H14 (Homo sapiens) (UniProt A6NHG9)
T8 sequence (whole entry): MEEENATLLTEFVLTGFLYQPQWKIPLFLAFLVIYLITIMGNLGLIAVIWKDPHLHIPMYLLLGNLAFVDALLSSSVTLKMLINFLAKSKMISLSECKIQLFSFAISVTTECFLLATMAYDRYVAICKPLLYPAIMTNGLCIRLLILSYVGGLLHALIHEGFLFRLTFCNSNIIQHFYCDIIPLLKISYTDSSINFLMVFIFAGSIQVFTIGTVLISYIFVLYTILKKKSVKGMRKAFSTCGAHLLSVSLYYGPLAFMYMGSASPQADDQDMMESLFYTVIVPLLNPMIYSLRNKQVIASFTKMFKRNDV
Outline: as §1

OR5H15 (Homo sapiens) = biological target: T9, OR5H15 (Homo sapiens) (UniProt A6NDH6)
T9 sequence (whole entry): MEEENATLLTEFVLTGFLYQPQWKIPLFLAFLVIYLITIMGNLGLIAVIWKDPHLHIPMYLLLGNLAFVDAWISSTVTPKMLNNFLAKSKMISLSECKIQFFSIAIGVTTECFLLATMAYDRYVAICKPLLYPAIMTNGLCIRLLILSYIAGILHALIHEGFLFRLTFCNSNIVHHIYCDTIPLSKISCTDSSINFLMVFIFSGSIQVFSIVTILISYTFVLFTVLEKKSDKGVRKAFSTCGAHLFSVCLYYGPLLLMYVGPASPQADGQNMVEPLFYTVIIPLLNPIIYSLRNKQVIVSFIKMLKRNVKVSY
Outline: as §1

OR5G3 (Homo sapiens) = OR5G3 (Homo sapiens) (UniProt P0C626)
Outline: as §1

Measured: odorant receptor agonist call

Chain of OR5G3 (Homo sapiens) (P0C626 whole entry): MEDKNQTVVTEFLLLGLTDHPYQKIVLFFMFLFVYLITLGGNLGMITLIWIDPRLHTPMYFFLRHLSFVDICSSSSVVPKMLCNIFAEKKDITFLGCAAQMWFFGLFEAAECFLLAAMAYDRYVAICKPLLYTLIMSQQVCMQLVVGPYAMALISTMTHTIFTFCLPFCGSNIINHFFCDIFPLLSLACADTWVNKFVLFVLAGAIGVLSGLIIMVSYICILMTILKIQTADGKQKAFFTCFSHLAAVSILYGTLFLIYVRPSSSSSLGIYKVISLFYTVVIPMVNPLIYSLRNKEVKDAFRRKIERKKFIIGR

CCCC(S)CCOC(C)=O (centres undefined)
not listed: OR5G3 (Homo sapiens)
inactive: all other assays above

CC(CO)CS (centres undefined)
inactive: OR5F1 (Homo sapiens) | OR5H1 (Homo sapiens) | OR5H14 (Homo sapiens) | OR5H15 (Homo sapiens)

CCC1OC(C)=C(O)C1=O (centres undefined)
not listed: OR5G3 (Homo sapiens)
inactive: all other assays above

CCC(S)C(C)CO (centres undefined)
inactive: OR5F1 (Homo sapiens) | OR5H1 (Homo sapiens) | OR5H14 (Homo sapiens) | OR5H15 (Homo sapiens)

CC1CCCCCCCCCCCCC(=O)C1 (centres undefined)
inactive: OR5F1 (Homo sapiens) | OR5G3 (Homo sapiens) | OR5H14 (Homo sapiens) | OR5H15 (Homo sapiens)

CC1=NC(C)C(C)S1 (centres undefined)
not listed: OR5G3 (Homo sapiens)
inactive: all other assays above

CCCCCC(=O)C(C)C(C)=O (centres undefined)
inactive: OR5F1 (Homo sapiens) | OR5H1 (Homo sapiens) | OR5H14 (Homo sapiens) | OR5H15 (Homo sapiens)

CC1=C(O)C(=O)OC1C (centres undefined)
not listed: OR5G3 (Homo sapiens)
inactive: all other assays above

CCC1OC(=O)C(O)=C1C (centres undefined)
not listed: OR5G3 (Homo sapiens)
inactive: all other assays above

CC(=O)c1c(C)c([N+](=O)[O-])c(C(C)(C)C)c([N+](=O)[O-])c1C
inactive: OR5F1 (Homo sapiens) | OR5G3 (Homo sapiens) | OR5H14 (Homo sapiens) | OR5H15 (Homo sapiens)

CCCCCC(S)C(C)CO (centres undefined)
inactive: OR5F1 (Homo sapiens) | OR5H1 (Homo sapiens) | OR5H14 (Homo sapiens) | OR5H15 (Homo sapiens)

CC1=C(O)C(=O)C(C)O1 (centres undefined)
not listed: OR5G3 (Homo sapiens)
inactive: all other assays above

CCCCC(S)C(C)CO (centres undefined)
inactive: OR5F1 (Homo sapiens) | OR5H1 (Homo sapiens) | OR5H14 (Homo sapiens) | OR5H15 (Homo sapiens)

CCCCCCC=CCCC=O
not listed: OR5H1 T181N | OR5G3 (Homo sapiens)
inactive: all other assays above

Cc1cnc(C)c(C)n1
not listed: OR5G3 (Homo sapiens)
inactive: all other assays above
